In ChEMBL document CHEMBL1135806, “Synthesis, biological evaluation, and quantitative structure-activity relationship analysis of new Schiff bases of hydroxysemicarbazide as potential antitumor agents” (J Med Chem, 2002) one finds IC50 data, which are given here for 32 molecules.

Structures are written as SMILES. Bounds are passed on as bounds.

The subject of the assay is L1210. As to the kind of experiment: Activity against lymphocytic murine leukemia cell line L1210 using MTS/PES microculture tetrazolium assay. Particulars: Mus musculus. Type of assay: functional, cell-based. Put shortly: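 L1210 cells kept in RPMI-1640 with 10% FBS and penicillin/streptomycin, 37 °C, 5% CO2. Seeded at 1×10^5/mL. DMSO stocks diluted in medium to six concentrations, 2×10⁻³ to 1×10⁻⁸ M, in triplicate; final DMSO 1% at top dose, otherwise <0.25%. Incubated 65 h, then MTS/PES for 3 h, A490. Inhibition relative to DMSO control; IC50 by probit regression; repeated at least twice.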
`O=C(NO)N/N=C/c1cccc([N+](=O)[O-])c1` came in with an IC50 of 399 µM. `CC(=O)Nc1ccc(/C=N/NC(=O)NO)cc1` gave an IC50 of 944 µM. The same measure for `COc1ccc(/C=N/NC(=O)NO)cc1`: 317 µM; for `O=C(NO)N/N=C/c1ccc(O)c(O)c1O`: 2.7 µM. `O=C(NO)N/N=C/c1c2ccccc2c(Cl)c2ccccc12`: it took 5.4 µM to reach half-maximal inhibition (IC50).

In turn, `O=C(NO)N/N=C/c1ccc2c(c1)OCCO2` returned an IC50 of 178 µM.

In turn, `Cc1c2ccccc2c(/C=N/NC(=O)NO)c2ccccc12` came in with a half-maximal inhibitory concentration (IC50) of 4.4 µM. As for `O=C(NO)N/N=C/c1c[nH]c2ccccc12`, the IC50 was found to be 477 µM. The same measure for `O=C(NO)N/N=C/c1ccc(OCc2ccccc2)cc1`: 48.1 µM; for `O=C(NO)N/N=C/c1ccc([N+](=O)[O-])s1`: 10.6 µM. Turning to `O=C(NO)N/N=C/c1cc(Br)ccc1O`, the 50% inhibitory concentration (IC50) turned out to be 10.1 µM. For `N#Cc1ccc(/C=N/NC(=O)NO)cc1`, the midpoint of inhibition, the IC50, lay at 208 µM. On to `COc1cccc(/C=N/NC(=O)NO)c1`, for which it took 369 µM to reach half-maximal inhibition (IC50). This IC50 lies about 1.8-fold higher than the previous one. `COc1ccc(OC)c(/C=N/NC(=O)NO)c1`: 30.1 µM corresponded to half-maximal inhibition (IC50). This IC50 is about 12-fold lower than that of the molecule before. Consider `O=C(NO)N/N=C/c1ccc(-c2ccccc2)cc1`, for which half-maximal inhibition (IC50) required 42.7 µM. This IC50 and that of the molecule before are within 1.5-fold of each other. Under `COc1ccc(/C=N/NC(=O)NO)c(O)c1` stands 60.2 µM.

Molecule `CC(C)c1ccc2occ(/C=N/NC(=O)NO)c(=O)c2c1` came in with an IC50 of 32.2 µM. For `O=C(NO)N/N=C/c1cccc(C(F)(F)F)c1`, the IC50 came out at 39.5 µM. Under `Cc1cccc(/C=N/NC(=O)NO)n1` stands 891 µM; under `NNC(=O)NO`, 282 µM.

Molecule `O=C(NO)N/N=C/c1cc(Br)cc(Br)c1O` displayed an IC50 of 7.2 µM. This IC50 lies about 39-fold lower than the previous one. Take `O=C(NO)N/N=C/c1ccc(O)cc1O`: the IC50 was found to be 131 µM. The molecule `O=C(NO)N/N=C/c1cc([N+](=O)[O-])cc([N+](=O)[O-])c1O` displayed an IC50 of 821 µM.

In turn, `COc1cc(Br)cc(/C=N/NC(=O)NO)c1O` displayed an IC50 of 37.7 µM. Molecule `CN(C)c1ccc(/C=N/NC(=O)NO)cc1` gave a half-maximal inhibitory concentration (IC50) of 446 µM. `O=C(NO)N/N=C/c1cccnc1` gave an IC50 of 607 µM.

In turn, `O=C(NO)N/N=C/c1cccc(I)c1` registered an IC50 of 80.4 µM. This IC50 is about 7.5-fold lower than that of the molecule before.

In turn, `O=C(NO)N/N=C/c1coc2c(Cl)cc(Cl)cc2c1=O` had an IC50 of 28.2 µM. The same measure for `O=C(NO)N/N=C/c1cc(I)cc(I)c1O`: 4.7 µM; for `O=C(NO)N/N=C/c1cc(Cl)cc(Cl)c1O`: 6.5 µM; for `COc1cc(O)c(/C=N/NC(=O)NO)c(OC)c1`: 91.4 µM.

`NNC(N)=O` [HYDRAZINECARBOXAMIDE]: the IC50 is more than 2190 µM.

As usually defined, the IC50 is the concentration needed to halve the response being measured. A high value points to a need for much substance.
